Here are results for 1 molecule from ChEMBL document CHEMBL2331391, “Peroxisome proliferator-activated receptor-γ mediates the anti-inflammatory effect of 3-hydroxy-4-pyridinecarboxylic acid derivatives: synthesis and biological evaluation” (Eur J Med Chem, 2013).

Molecules are shown by their SMILES. The source made the active and inactive calls. The calls are words filed in the database; no cut-off is given here.

For experiment [1], the system named is CMT93. Description: Increase in ROS production in LPS-stimulated mouse CMT93 cells at 10 uM preincubated for 30 mins before LPS-challenge measured after 24 hrs post challenge by DCFDA fluorescence assay in presence of PPAR-gamma antagonist PD68235. In kind it is functional, cell-based.
Experiment [2] can be described thus: Antiinflammatory activity in human macrophages assessed as inhibition of LPS-induced TNFalpha release at 10 '-2 uM preincubated for 30 mins before LPS-challenge measured after 24 hrs post challenge by ELISA (reference value: 1682 +/-190 ng/ml). In kind it is functional, Macrophage. The gist of the method:
(§1)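 Human blood PBMC-derived macrophages were used after 10 days of culture. Purity >95% (esterase, CD14, morphology). Cells were pretreated 30 min at 37 °C with compound, then given 100 ng/mL LPS (S. enteritidis) for 24 h. TNFα, IL-1β and IL-8 in conditioned medium were measured by ELISA. Working solutions were endotoxin-tested by LAL (<3 pg/mL).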
(In general: An ELISA detects its analyte on a solid surface through an enzyme-linked reagent.)

Experiment [3] deals with CMT93. Description: Increase in ROS production in mouse CMT93 cells at 10 uM measured after 30 mins by DCFDA fluorescence assay (reference value: 2.64 %). It counts as functional, cell-based.
Experiment [4] in a line: Antiinflammatory activity in human macrophages assessed as inhibition of LPS-induced IL8 release at 5 uM preincubated for 30 mins before LPS-challenge measured after 24 hrs post challenge by ELISA (reference value: 7.86 +/-0.17 ng/ml). In kind it is functional, Macrophage. The gist of the method:
as §1

Experiment [5] relates to Macrophage. Briefly: Antiinflammatory activity in human macrophages assessed as inhibition of LPS-induced IL-8 release at 10 uM preincubated for 30 mins before LPS-challenge measured after 24 hrs post challenge by ELISA. It counts as functional, cell-based. The gist of the method:
as §1

Experiment [6] addresses Transcription factor p65 (Mus musculus) (UniProt Q04207). Briefly: Inhibition of LPS-induced p65 NF-kappaB activation in mouse CMT93 cells assessed as inhibition of in COX-2 expression at 10 uM preincubated for 30 mins before LPS-challenge measured after 6 hrs post challenge by Western blot analysis. It counts as cell-based. In outline:
(§2)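 CMT-93 cells were pretreated with 10 µM compound and stimulated with LPS for 6 h. Lysates were run on 10% SDS-PAGE and transferred to PVDF. Blots were probed overnight at 4 °C for phospho-p65, IκBα or COX-2 (1:1000), with HRP detection.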
(In general: A western blot detects proteins with antibodies after separation by electrophoresis.)

Experiment [7] shares this target. Briefly: Inhibition of LPS-induced p65 NF-kappaB activation in mouse CMT93 cells assessed as inhibition of in IkBalpha degradation at 10 uM preincubated for 30 mins before LPS-challenge measured after 6 hrs post challenge by Western blot analysis. In kind it is cell-based. The gist of the method:
as §2

The next experiment concerns Mus musculus. Briefly: Antiinflammatory activity in DSS-induced C57Bl/6 mouse colitis model assessed as inhibition MPO activity in colonic homogenate at 400 mg/kg/day administered intragastrically for 7 days. It counts as functional. The settings on record: C57Bl/6, po, 168 h, route intragastric. In outline:
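Male C57Bl/6J mice, 8–10 per group, dosed intragastrically daily for 7 days at 400 mg/kg/day (vehicle 100 µL). From day 2, drinking water carried 3.5% w/vol DSS. Killed 5 days after colitis induction. Full-thickness proximal colon homogenised for MPO activity and IL-1β protein.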

Experiment [8] is described as follows: Antiinflammatory activity in human macrophages assessed as inhibition of LPS-induced IL8 release at 10 uM preincubated for 30 mins before LPS-challenge measured after 24 hrs post challenge by ELISA (reference value: 7.86 +/-0.17 ng/ml). It counts as functional, Macrophage. The gist of the method: as §1
The subject of experiment [9] is Macrophage. Briefly: Antiinflammatory activity in human macrophages assessed as inhibition of LPS-induced IL8 mRNA transcript accumulation at 10 uM preincubated for 30 mins before LPS-challenge measured after 24 hrs post challenge by quantitative PCR analysis. It counts as functional, cell-based. In outline:
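Monocyte-derived human macrophages were pretreated with 10 µM compound, then stimulated with LPS for 24 h. RNA was extracted and TNFα and IL8 transcripts were quantified by real-time RT-PCR with UPL probes. GAPDH served as reference gene.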

The target of experiment [10] is T1, Peroxisome proliferator-activated receptor gamma (Mus musculus) (UniProt P37238).
T1 sequence (whole entry): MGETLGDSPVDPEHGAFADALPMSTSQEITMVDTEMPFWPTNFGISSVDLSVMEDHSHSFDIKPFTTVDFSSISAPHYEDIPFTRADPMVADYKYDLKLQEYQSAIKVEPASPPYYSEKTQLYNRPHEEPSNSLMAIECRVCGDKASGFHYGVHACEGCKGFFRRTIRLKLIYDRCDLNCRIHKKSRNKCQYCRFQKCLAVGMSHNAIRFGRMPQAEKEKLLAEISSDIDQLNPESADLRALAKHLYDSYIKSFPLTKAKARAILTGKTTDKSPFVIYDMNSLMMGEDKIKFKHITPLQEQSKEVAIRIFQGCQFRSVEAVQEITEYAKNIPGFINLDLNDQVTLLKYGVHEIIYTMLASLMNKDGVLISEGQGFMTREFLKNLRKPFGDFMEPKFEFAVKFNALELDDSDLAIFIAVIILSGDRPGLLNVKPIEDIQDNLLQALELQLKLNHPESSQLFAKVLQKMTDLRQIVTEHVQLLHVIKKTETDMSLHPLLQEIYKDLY
Briefly: Induction of PPAR-gamma promoter activity in mouse CMT93 cells at 10 uM by luciferase reporter gene assay. In kind it is cell-based. The gist of the method:
(§3)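 CMT-93 cells (1×10⁵/well) were transfected with an NF-κB or PPRE luciferase reporter plus CMV-β-Gal. At 24 h they were treated with compound for 30 min, then with 100 ng/mL LPS for 6 h. Cells were lysed in Tris/EDTA/DTT/Triton buffer and supernatant luciferase was read by luminometer. Results are fold over untreated cells.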
For orientation: A reporter such as luciferase makes a cellular process visible.

For experiment [11], the target named is T1, Peroxisome proliferator-activated receptor gamma (Mus musculus). Description: Induction of PPAR-gamma promoter activity in LPS-stimulated mouse CMT93 cells at 10 uM preincubated for 30 mins before LPS-challenge measured after 6 hrs post challenge by luciferase reporter gene assay. In kind it is cell-based. In outline: as §3

Chain of Transcription factor p65 (Mus musculus) (Q04207 whole entry): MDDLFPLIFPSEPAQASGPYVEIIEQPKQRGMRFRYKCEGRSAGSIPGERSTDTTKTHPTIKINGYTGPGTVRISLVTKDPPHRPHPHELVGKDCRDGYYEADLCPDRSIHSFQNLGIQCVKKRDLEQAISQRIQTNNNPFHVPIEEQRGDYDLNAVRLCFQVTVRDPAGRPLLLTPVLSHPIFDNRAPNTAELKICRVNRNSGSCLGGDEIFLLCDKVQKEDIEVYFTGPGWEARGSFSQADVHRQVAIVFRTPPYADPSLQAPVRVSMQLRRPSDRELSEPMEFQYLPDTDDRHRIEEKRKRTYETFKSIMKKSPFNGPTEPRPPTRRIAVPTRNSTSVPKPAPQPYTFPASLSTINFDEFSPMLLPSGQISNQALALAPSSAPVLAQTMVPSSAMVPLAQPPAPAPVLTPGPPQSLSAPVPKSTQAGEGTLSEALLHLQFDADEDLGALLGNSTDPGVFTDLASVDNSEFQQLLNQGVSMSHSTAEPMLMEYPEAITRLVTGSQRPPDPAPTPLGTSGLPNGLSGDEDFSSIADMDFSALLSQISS

What is called inhibition in vivo is the drop in the measured response relative to a control, in per cent. On to `C[n+]1ccc(C(=O)O)c(O)c1.[Cl-]`, for which the outcome in the experiment with CMT93 [1] was inactive. In addition, the Activity in experiment [2] was 1654 ng/mL; in experiment [4], 7.34 ng/mL; in experiment [8], 5.4 ng/mL. In addition, the outcome (in the experiment with CMT93 [3]; in experiment [10]; in experiment [11]) was Active. For the same molecule, the inhibition result (in the experiment with Macrophage [5]; in [6]; in experiment [7]; in the experiment on Macrophage [9]) was “Active” throughout. Besides, the inhibition in vivo at 400 mg/kg/day with Mus musculus turned out to be 56%.
